The record followed here is ChEMBL document CHEMBL1157963, “Characterization of pentasaccharide glycosides from the roots of Ipomoea arborescens” (2006).

≈ marks a conversion by molar mass, not a printed value.

Type in all cases: functional
Common to all, as to conditions: read-out: ED50 (the source's name)

One experiment deals with HCT-15. Kind of experiment: Cytotoxicity against human HCT15 cells. The procedure, abridged: (§1)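 Cultured human carcinoma lines were used: colon HCT-15, cervical UISO-SQC-1 and ovarian OVCAR-5. Cells were exposed to a series of concentrations of the purified glycosides, and the cell inhibitory concentration was determined. Maintenance and assay details follow an earlier procedure that is not given here.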

Experiment [1] in a line: Cytotoxicity against human UISO-SQC1 cells. The procedure, abridged: as §1
For another experiment, the system named is OVCAR-5. The experiment in a line: Cytotoxicity against human OVCAR5 cells. In a few lines:
as §1

With `CCCCCCCCCCCC(=O)O[C@H]1[C@H](O[C@@H]2[C@@H](O)[C@H]3OC(=O)CCCCCCCCCC(CCCCC)O[C@@H]4O[C@H](CO)[C@@H](O)[C@H](O)[C@H]4O[C@H]3O[C@H]2C)O[C@@H](C)[C@H](O[C@@H]2O[C@@H](C)[C@H](OC(=O)CC)[C@@H](OC(=O)C(C)C(C)O)[C@H]2O[C@H]2O[C@H](CO)[C@@H](O)[C@H](O)[C@H]2O)[C@H]1O` (some centres undefined) [ARBORESIN 3], the EC50 (with HCT-15; in experiment [1]; with OVCAR-5) was above 5 µg/mL each time.

With `CCCCCCCCCCCC(=O)O[C@H]1[C@H](O[C@@H]2[C@@H](O)[C@H]3OC(=O)CCCCCCCCCC(CCCCC)O[C@@H]4O[C@H](C)[C@@H](O)[C@H](O)[C@H]4O[C@H]3O[C@H]2C)O[C@@H](C)[C@H](O[C@@H]2O[C@@H](C)[C@H](O)[C@@H](O)[C@H]2O[C@H]2O[C@H](CO)[C@@H](O)[C@H](O)[C@H]2O)[C@H]1O` (some centres undefined) [MURUCIN 9], the EC50 in the experiment with HCT-15 is above 5 µg/mL; in experiment [1], above 5 µg/mL; with OVCAR-5 it was 4 µg/mL (≈ 3.38 µM).

Turning to `CCCCCCCCCCCC(=O)O[C@H]1[C@H](O[C@@H]2[C@@H](O)[C@H]3OC(=O)CCCCCCCCCC(CCCCC)O[C@@H]4O[C@H](CO)[C@@H](O)[C@H](O)[C@H]4O[C@H]3O[C@H]2C)O[C@@H](C)[C@H](O[C@@H]2O[C@@H](C)[C@H](OC(=O)C(C)CC)[C@@H](OC(=O)C(C)C(C)O)[C@H]2O[C@H]2O[C@H](CO)[C@@H](O)[C@H](O)[C@H]2O)[C@H]1O` (some centres undefined) [ARBORESIN 5], the EC50 (in the experiment on HCT-15; in experiment [1]; in the experiment with OVCAR-5) was above 5 µg/mL throughout.

For `CCCCCCCCCCCC(=O)O[C@H]1[C@H](O[C@@H]2[C@@H](O)[C@H]3OC(=O)CCCCCCCCCC(CCCCC)O[C@@H]4O[C@H](CO)[C@@H](O)[C@H](O)[C@H]4O[C@H]3O[C@H]2C)O[C@@H](C)[C@H](O[C@@H]2O[C@@H](C)[C@H](OC(=O)CCC)[C@@H](OC(=O)C(C)C(C)O)[C@H]2O[C@H]2O[C@H](CO)[C@@H](O)[C@H](O)[C@H]2O)[C@H]1O` (some centres undefined) [ARBORESIN 4], the EC50 (in the experiment on HCT-15; in experiment [1]; with OVCAR-5) was above 5 µg/mL throughout.

On to `CCCCCCCCCCCC(=O)O[C@H]1[C@H](O[C@@H]2[C@@H](O)[C@H]3OC(=O)CCCCCCCCCC(CCCCC)O[C@@H]4O[C@H](CO)[C@@H](O)[C@H](O)[C@H]4O[C@H]3O[C@H]2C)O[C@@H](C)[C@H](O[C@@H]2O[C@@H](C)[C@H](O)[C@@H](OC(=O)C(C)C(C)O)[C@H]2O[C@H]2O[C@H](CO)[C@@H](O)[C@H](O)[C@H]2O)[C@H]1O` (some centres undefined) [ARBORESIN 1], for which the EC50 in the experiment on HCT-15 is above 5 µg/mL; in experiment [1], above 5 µg/mL; in the experiment with OVCAR-5 it was 5 µg/mL (≈ 3.85 µM).

Take `C/C=C(\C)C(=O)O[C@@H]1[C@@H](OC(=O)C(C)C(C)O)[C@@H](O[C@H]2O[C@H](CO)[C@@H](O)[C@H](O)[C@H]2O)[C@H](O[C@@H]2[C@@H](O)[C@@H](OC(=O)CCCCCCCCCCC)[C@H](O[C@@H]3[C@@H](O)[C@H]4OC(=O)CCCCCCCCCC(CCCCC)O[C@@H]5O[C@H](C)[C@@H](O)[C@H](O)[C@H]5O[C@H]4O[C@H]3C)O[C@H]2C)O[C@H]1C` (some centres undefined) [MURUCIN 8]: the EC50 (with HCT-15; in experiment [1]; with OVCAR-5) was above 5 µg/mL each time.

For `CCCCCCCCCCCC(=O)O[C@H]1[C@H](O[C@@H]2[C@@H](O)[C@H]3OC(=O)CCCCCCCCCC(CCCCC)O[C@@H]4O[C@H](CO)[C@@H](O)[C@H](O)[C@H]4O[C@H]3O[C@H]2C)O[C@@H](C)[C@H](O[C@@H]2O[C@@H](C)[C@H](OC(C)=O)[C@@H](OC(=O)C(C)C(C)O)[C@H]2O[C@H]2O[C@H](CO)[C@@H](O)[C@H](O)[C@H]2O)[C@H]1O` (some centres undefined) [ARBORESIN 2], the EC50 is above 5 µg/mL in the experiment on HCT-15, above 5 µg/mL in experiment [1] and 4.2 µg/mL (≈ 3.13 µM) in the experiment on OVCAR-5.

On to `C/C=C/C(=O)O[C@@H]1[C@@H](OC(=O)C(C)C(C)O)[C@@H](O[C@H]2O[C@H](CO)[C@@H](O)[C@H](O)[C@H]2O)[C@H](O[C@@H]2[C@@H](O)[C@@H](OC(=O)CCCCCCCCCCC)[C@H](O[C@@H]3[C@@H](O)[C@H]4OC(=O)CCCCCCCCCC(CCCCC)O[C@@H]5O[C@H](C)[C@@H](O)[C@H](O)[C@H]5O[C@H]4O[C@H]3C)O[C@H]2C)O[C@H]1C` (some centres undefined) [MURUCIN 7], for which the values for the EC50 (in the experiment on HCT-15; in experiment [1]; with OVCAR-5) were above 5 µg/mL, above 5 µg/mL and 4.5 µg/mL (≈ 3.33 µM), respectively.
